Reference: publication PMC10756989 (Heliyon, 2023)

How the values were obtained:
[1] = DPPH radical mopping capacity; details: DPPH 300 μM in methanol, 30 min, 516 nm
Summary of the method: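 Test compound or Trolox reference (63–500 μg/mL) mixed with DPPH in methanol and kept in the dark at ambient temperature. Absorbance is read against a control without sample or Trolox.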

[2] = target: T1, pancreatic α-amylase (Homo sapiens, UniProt P04746); assay: α-amylase enzyme inhibitory activity; format: biochemical; details: for percentage α-amylase inhibition: at 63 μg/mL, Fig. 5
T1 sequence (P04746 16-511): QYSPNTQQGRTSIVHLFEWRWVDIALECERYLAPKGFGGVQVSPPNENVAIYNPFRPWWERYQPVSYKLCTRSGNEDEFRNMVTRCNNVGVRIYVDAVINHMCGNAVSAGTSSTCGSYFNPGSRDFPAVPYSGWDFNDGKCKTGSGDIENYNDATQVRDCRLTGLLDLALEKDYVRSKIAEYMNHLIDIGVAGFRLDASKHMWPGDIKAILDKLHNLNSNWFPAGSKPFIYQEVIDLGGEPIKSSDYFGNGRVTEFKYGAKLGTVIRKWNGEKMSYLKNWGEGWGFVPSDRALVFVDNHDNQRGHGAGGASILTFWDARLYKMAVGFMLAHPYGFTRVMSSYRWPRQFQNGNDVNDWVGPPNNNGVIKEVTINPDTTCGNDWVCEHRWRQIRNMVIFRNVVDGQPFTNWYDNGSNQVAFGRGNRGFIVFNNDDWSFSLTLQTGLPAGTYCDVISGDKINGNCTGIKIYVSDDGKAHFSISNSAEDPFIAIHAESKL

[3] = Ferric; details: for FRAP IC50: ferric reducing power, 63–500 μg/mL, 700 nm; for Fe^3+ reducing power: at 500 μg/mL, Fig. 14
Summary of the method: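 Potassium ferricyanide reduction: test compound or Trolox (63–500 μg/mL) with 200 mM phosphate buffer and 1 % K3Fe(CN)6, 50 °C, 25 min. Then TCA (0.1 g/mL) is added, the mix is diluted with water, and 0.1 % FeCl3 is added before reading. Reducing capacity is estimated from a gallic acid standard curve.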

[4] = Nitric oxide; details: for NO IC50: 10 mM sodium nitroprusside, pH 7.4 PBS, 25 °C, 546 nm; for NO scavenging activity: Fig. 12
Summary of the method: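 Test compound or Trolox reference at various concentrations, incubated 2 h with sodium nitroprusside in PBS. Griess reagent is added, with a further 5 min at 25 °C. Absorbance is read against a blank without test samples.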

[5] = target: yeast α-glucosidase (Saccharomyces cerevisiae, UniProt P53341); assay: α-glucosidase enzyme inhibitory activity; format: biochemical; details: for α-glucosidase percentage inhibition: at 250 μg/mL
yeast α-glucosidase, sequence (P53341 whole entry): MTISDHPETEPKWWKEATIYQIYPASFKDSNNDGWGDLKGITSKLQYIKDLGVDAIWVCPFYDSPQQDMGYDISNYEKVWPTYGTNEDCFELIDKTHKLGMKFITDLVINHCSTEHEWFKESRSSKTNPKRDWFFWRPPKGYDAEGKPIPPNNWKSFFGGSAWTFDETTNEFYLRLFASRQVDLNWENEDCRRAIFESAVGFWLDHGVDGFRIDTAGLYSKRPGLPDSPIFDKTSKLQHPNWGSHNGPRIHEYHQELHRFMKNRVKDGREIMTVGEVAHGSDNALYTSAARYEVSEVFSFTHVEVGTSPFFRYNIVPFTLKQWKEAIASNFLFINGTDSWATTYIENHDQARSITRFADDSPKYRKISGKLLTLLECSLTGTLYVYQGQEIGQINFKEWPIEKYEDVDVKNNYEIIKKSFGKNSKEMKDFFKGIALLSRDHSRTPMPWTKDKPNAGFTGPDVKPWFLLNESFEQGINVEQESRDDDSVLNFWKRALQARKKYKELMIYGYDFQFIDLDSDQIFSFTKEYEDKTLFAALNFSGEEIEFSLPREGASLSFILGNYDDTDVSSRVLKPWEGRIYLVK

Row | SMILES | DPPH IC50 [1] | percentage α-amylase inhibition [2] | FRAP IC50 [3] | NO IC50 ([4]; listed as Acarbose (Standard)) | IC50 [2] [µM] | Fe^3+ reducing power [3] | NO IC50 [4] | NO scavenging activity ([4]; at 63–250 μg/mL, versus other compounds and Trolox) | α-glucosidase percentage inhibition ([5]; Fig. 6) | α-glucosidase inhibitory effect ([5]; at 63–125 μg/mL, among the synthesised samples, Fig. 6) | NO scavenging activity ([4]; at 500 μg/mL) | IC50 [5] [µM] | α-glucosidase inhibitory activity ([5]; at 500 μg/mL, compared with L1 and acarbose, Fig. 6)
1 | C[C@H]1O[C@H](O[C@H]2[C@H](O)[C@@H](O)[C@@H](O[C@H]3[C@H](O)[C@@H](O)C(O)O[C@@H]3CO)O[C@@H]2CO)[C@H](O)[C@@H](O)[C@@H]1N[C@H]1C=C(CO)[C@@H](O)[C@H](O)[C@H]1O (stereo partly shown) [Acarbose, reference compound] | 13,62 μg/mL | indistinguishable | 292,51 μg/mL | 109,59 μg/mL |  |  |  |  |  |  |  |  | 
2 | Cc1cc(C)c(/N=C/c2ccc3ccccc3c2)c(C)c1 [Compound L1, (E)-N-mesityl-1-(naphthalen-2-yl)methanimine] | 25,44 μg/mL | indistinguishable | >500 µg/mL |  | 215 | slightly better abilities | 70,91 μg/mL | significantly higher | did not exhibit statistically significant differences | significantly higher inhibitory effect |  |  | 
3 | Cc1cccc(C)c1/N=C/c1ccc2ccccc2c1 [Compound L2, (E)-N-(2,6-dimethylphenyl)-1-(naphthalen-2-yl)methanimine] | 35,69 μg/mL | indistinguishable | >500 µg/mL |  | > 1930 | slightly better abilities | 119,68 μg/mL |  | did not exhibit statistically significant differences |  | lower compared with the other test compounds and standard | 568 | significantly greater activity
4 | CC(C)c1cccc(C(C)C)c1/N=C/c1ccc2ccccc2c1 [Compound L3, (E)-N-(2,6-diisopropylphenyl)-1-(naphthalen-2-yl)methanimine] | 67,81 μg/mL |  | >500 µg/mL |  | > 1580 |  | 91,21 μg/mL |  |  |  |  | 653 | 
5 | Cc1c(C)c2c(c(C)c1O)CCC(C)(C(=O)O)O2 (stereo not shown) [Trolox, reference compound] | 13.62 µg/mL |  | 292.51 µg/mL |  |  |  | 109.59 µg/mL |  |  |  |  |  | 
